Screening data deposited in PubChem BioAssay by Broad Institute.
PGC1a acetyl up = raises PGC1a acetylation signal in U2OS cells; U2OS PGC1a acetylation AlphaScreen, overnight; activation, % at 15.6 µM; 350,000 tested, 0.21% active;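 active means every replicate reaching activation of at least 50%, whatever the mean replicate activation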;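 further: hits raise the AlphaScreen acetylation signal above neutral controls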
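System: Flag-PGC1a/GCN5 U2OS cells | Quantity: 7000 cells/well | Times: Overnight compound treatment, 37 °C | Measured by: AlphaScreen proximity luminescence, anti-acetyl-lysine antibody | Dosing: One concentration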
Of the large screens only hits and unclear results are named; the others gave an inactive call. Shown is part of a subset that was picked to be rich in hits.

Cc1nn(-c2ccccc2)c(Cl)c1C(=O)N1CCN(c2ncnc3c2cnn3-c2ccccc2)CC1	none
CCc1nc(SCC(=O)N2c3ccccc3Sc3ccccc32)c2ccccc2n1	none
Cn1nc(-c2ccccc2F)c2cc(C(=O)N3CCN(C(=O)c4ccco4)CC3)sc21	PGC1a acetyl up 82
O=C(Cc1ccccn1)NCC[C@@H]1CC[C@H](NC(=O)Nc2ccc(C(F)(F)F)cc2)[C@H](CO)O1	none
C=CCSc1nc2ccccc2n1C(=O)/C=C/c1cc(OC)c(OC)c(OC)c1	PGC1a acetyl up 527.1
CCOC(=O)Cn1cc(/C=C(/C#N)C(=O)NC(C)C)c2ccccc21	none
C/C(=C\C(=O)N1CCc2ccccc21)C(=O)O	PGC1a acetyl up 60.1
CCc1ccc(C(=O)NNC(=O)Cn2c(=O)cnc3ccccc32)cc1	none
O=S(=O)(c1ccc(NC(=S)NCc2cccnc2)cc1)N1CCCCC1	PGC1a acetyl up 89
Cc1cccc(C(=O)Nc2ccc(C(=O)/C=C/c3cccnc3)cc2)c1	none
COc1cc(/C=C2\COC/C(=C\c3ccc(O)c(OC)c3)C2=O)ccc1O	PGC1a acetyl up 90
CCOc1ccc(NS(=O)(=O)c2ccc3c(c2)oc(=O)n3C)cc1	none
CN1CCN(/N=C/c2ccc(N(c3ccccc3)c3ccccc3)cc2)CC1	none
Cc1ccc(Cn2ccc(NC(=O)c3nn(C)cc3[N+](=O)[O-])n2)cc1	PGC1a acetyl up 145
N#Cc1ccc(-c2ccc([C@@H]3[C@@H]4CN(S(=O)(=O)c5ccc(-c6ccccc6)cc5)C[C@H]3N4)cc2)cc1	none
COc1cccc2c1C(=O)c1c(O)c3c(c(O)c1C2=O)C[C@@](O)(C(C)=O)C[C@@H]3O[C@H]1C[C@H](N)[C@H](O)[C@H](C)O1	none
O=C(NC(=S)Nc1cccc(Cl)c1N1CCCCC1)c1ccco1	PGC1a acetyl up 104.4
COCC(=O)N1C[C@@H](C)[C@@H](OC)CN(C)C(=O)c2ccc(NC(=O)c3cnccn3)cc2OC[C@@H]1C	none
O=C(COC(=O)c1cc[n+]([O-])cc1)Nc1cccc(Cl)c1Cl	none
N#Cc1cccc(-c2ccc(C3[C@@H]4CN(Cc5ccccc5F)C[C@H]3N4)cc2)c1 (some centres undefined)	none
N#Cc1cc2c(=O)n3ccccc3nc2n(Cc2cccnc2)c1=O	none
C[C@@H]1CN([C@H](C)CO)C(=O)Cc2cc(NC(=O)Nc3ccccc3)ccc2O[C@H]1CN(C)Cc1ccccc1	none
O=C(Nc1ccc(C(F)(F)F)cc1)N1C[C@@H]2N[C@H](C1)C2c1ccc(-c2cccc(F)c2)cc1 (some centres undefined)	none
C[C@@H]1CN([C@@H](C)CO)S(=O)(=O)c2ccc(C3=CCCCC3)cc2O[C@H]1CN(C)C	none
COCCCNC(=S)Nc1cc(C)c(C)cc1C	none
CC(=O)Nc1ccc(Oc2sc(C(=O)c3ccccc3)c(N)c2C#N)cc1	none
CCN(CC)c1ccc(S(=O)(=O)N2CCOCC2)cc1NC(=O)Cn1nc(C)c([N+](=O)[O-])c1C	none
CCOc1ccc(N(C(=O)Nc2ccccc2)C2=NCCC2)cc1	none
N#CCc1ccc(NC(=O)/C=C/c2ccc([N+](=O)[O-])o2)cc1	PGC1a acetyl up 299.4
CCCC[C@@]1(C2CCCC2)Cc2cc(OCC(=O)O)c(Cl)c(Cl)c2C1=O	none
Cc1c(C(=O)Nc2ccc3c(c2)OCCO3)sc2nc(-c3ccccc3)cn12	PGC1a acetyl up 61.9
CN(CC(=O)NCC1CCCO1)S(=O)(=O)c1cc(Cl)ccc1Cl (centres undefined)	none
C[C@@H]1CN([C@H](C)CO)C(=O)c2cc(NS(=O)(=O)c3cccs3)ccc2O[C@@H]1CN(C)S(=O)(=O)c1ccc(F)cc1	none
CCc1ccc(C(=O)Nc2cccnc2Oc2ccc(Cl)cc2)cc1	none
O=C(NCc1cccc(Cl)c1)c1ccc(-n2ccnc2)c2ccoc12	PGC1a acetyl up 52
COc1ccc(-c2ccc(OC)cc2C(=O)O)cc1	PGC1a acetyl up 70.2
O=C/C=C/c1ccc(-c2ccccc2)cc1	PGC1a acetyl up 74
C[C@H]1CN([C@@H](C)CO)C(=O)c2cc(-c3cccc(C(=O)N(C)C)c3)cnc2O[C@@H]1CN(C)S(=O)(=O)c1ccc(F)cc1	none
CO[C@@H]1CN(C)C(=O)c2cc(NC(C)=O)ccc2OC[C@H](C)N(C(=O)c2cccnc2)C[C@H]1C	none
C[C@H](CO)N1C[C@H](C)[C@@H](CN(C)Cc2ccc3c(c2)OCO3)Oc2cc(Br)ccc2S1(=O)=O	PGC1a acetyl up 50.6
Cc1ccc(Cn2ncc(Cl)c(Cl)c2=O)cc1	PGC1a acetyl up 111.8
O=C(c1ccco1)N1CCN(c2ncnc3scc(-c4cccs4)c23)CC1	none
CC1(C)OC(=O)C(=Cc2ccc[nH]2)C(=O)O1	none
O=S(=O)(C/C(=C/CO)S(=O)(=O)c1ccccc1)c1ccccc1	PGC1a acetyl up 112
Cc1cc(SCC(=O)NC(=O)NCc2ccco2)nc2ccccc12	PGC1a acetyl up 84.7
Cc1ccc(S(=O)(=O)N(C)C[C@H]2Oc3ccc(NC(=O)CCC(F)(F)F)cc3C(=O)N([C@H](C)CO)C[C@@H]2C)cc1	none
CCCCOc1ccc(C(=O)C(CN2CCOCC2)c2ccccc2)cc1 (centres undefined)	none
COC(=O)C1CCN(Cc2nnc(-c3ccccc3)o2)CC1	none
Cc1ccccc1OCC(=O)OCC(=O)NCc1ccc2c(c1)OCO2	PGC1a acetyl up 68.2
Cc1[nH]c2ccccc2c1/C=N/Nc1nc2ccccc2[nH]1	PGC1a acetyl up 79.5
CC(C)C#Cc1ccc2c(c1)O[C@@H](CN(C)Cc1ccccc1)[C@@H](C)CN([C@@H](C)CO)S2(=O)=O	none
Cn1nc([N+](=O)[O-])nc1S(C)(=O)=O	PGC1a acetyl up 95.0
CCN=C(N/N=C/c1ccc([N+](=O)[O-])cc1)SC	PGC1a acetyl up 59
COCC(=O)Nc1ccc2c(c1)OC[C@@H](C)N(CCc1ccccc1)C[C@H](C)[C@H](OC)CN(C)C2=O	none
Cc1cc(-c2c(C)[nH]n(-c3ccc(Cl)cc3)c2=O)n(-c2ccccc2)n1	none
CCC(=O)Nc1ccc(C(=O)Cn2ncc(Cl)c(Cl)c2=O)cc1	PGC1a acetyl up 265
Cc1cc(NS(=O)(=O)c2ccc(NC(=O)COc3c(C)cc(Br)cc3C)cc2)no1	none
CCOC(=O)CCc1c(C)c2ccc(O)cc2oc1=O	PGC1a acetyl up 73.8
CN1CC=C2C(C#N)=C(N)C(C#N)(C#N)C(CCc3ccccc3)C2C1 (centres undefined)	none
O=C(NC(=S)Nc1ccc(CN2CCCCC2)cc1)c1cc2ccccc2o1	none
O=C(Nc1ccc(F)cc1)N1C[C@@H]2N[C@H](C1)C2c1ccc(/C=C/c2ccccc2)cc1 (some centres undefined)	PGC1a acetyl up 58.8
Cc1ccc(-c2nc(NC(=O)c3nn(C)cc3[N+](=O)[O-])sc2C)cc1C	none
CCN1CCN(c2cc(C)c3cc(NC(=O)c4ccc(Br)o4)ccc3n2)CC1	PGC1a acetyl up 52.9
OC(c1cc(C(F)(F)F)nc2c(C(F)(F)F)cccc12)C1CCCCN1 (centres undefined)	PGC1a acetyl up 78.1
CO[C@H]1CN(C)C(=O)c2cc(NS(C)(=O)=O)ccc2OC[C@H](C)N(C(=O)NC(C)C)C[C@H]1C	none
Cc1noc(C)c1NC(=O)N(C)C[C@@H]1OCCCC[C@@H](C)Oc2ccc(N(C)C)cc2C(=O)N([C@@H](C)CO)C[C@H]1C	none
CC(=O)Nc1ccc(NC(=O)c2cc(=O)c3ccccc3o2)cc1	none
OCC1OC(Oc2c(Br)cc(Br)cc2Br)C(O)C(O)C1O (centres undefined)	none
Cc1nc([N+](=O)[O-])c(Br)n1Cc1ccc(Cl)c(Cl)c1	PGC1a acetyl up 90
Oc1ccc(-c2nc(-c3ccc(O)c(O)c3)cs2)cc1	none
CCN(CC)c1ccc(NC(=O)c2ccc(NC(=O)C3CCCO3)cc2)c(C)c1 (centres undefined)	PGC1a acetyl up 54
